*1 amine or outer side, *2 acyl side, *3 side chain or, on linkers, in order; H or OH if unused. Where a SMILES comes first, the peptide text is derived from it. Bridges are numbered along the chain shown (N, C = ends). Roman numbers before positions name the chains, in order. [ ]: non-standard residue; d: D form. Actinocin(1to9) = Cc1c2oc3c(C)ccc(C(=O)[*:2])c3nc-2c(C(=O)[*:1])c(N)c1=O; NMeV = CN[C@H](C(=O)O)C(C)C; Sar = CNCC(=O)O
Tests used:
Assay type in all cases: functional, cell-based
U2OS = experiment: Antiproliferative activity against human U2OS cells after 48 hrs by MTT assay
Summary of the method: (§1)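 Cells grown in high-glucose DMEM with 10% FBS at 37 °C under humidified 5% CO2. Seeded in 96-well plates at 10 000 (HT29), 3000 (HeLa) or 5000 (U2OS) cells per well. Treated 24 h later with a concentration series; solvent controls were 1% EtOH or 1% DMSO. Viability read by MTT after 48 h incubation.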

HT-29 = experiment: Antiproliferative activity against human HT29 cells after 48 hrs by MTT assay; conditions: HT-29, 48 h; summary of the method: as §1
HeLa = experiment: Antiproliferative activity against human HeLa cells after 48 hrs by MTT assay; summary of the method: as §1

| SMILES | IC50 (U2OS) [µM] | IC50 (HT-29) [µM] | IC50 (HeLa) [µM] |
| --- | --- | --- | --- |
| CC[C@H](C)[C@H]1C(=O)N2CCC[C@H]2C(=O)O[C@H](C(C)(C)C)C[C@@H](C)C[C@H](O)[C@H](C)C2=N[C@@H](/C=C(\C)C(=O)N[C@@H](Cc3ccc(OC)cc3)C(=O)N(C)[C@@H](C)C(=O)N1C)CS2 [APRATOXIN A] | 0.01 | 0.0014 | 0.01 |
| CC[C@H](C)[C@H]1C(=O)N2CCC[C@H]2C(=O)O[C@H](C(C)(C)C)C[C@@H](C)C/C=C/C2=N[C@@H](CCC(=O)N[C@@H](Cc3ccc(OC)cc3)C(=O)N(C)[C@@H](C)C(=O)N1C)CS2 [APRATOXIN E] | 0.059 | 0.021 | 0.072 |
| Cc1c2oc3c(C)ccc(C(=O)N[C@@H]4C(=O)N[C@H](C(C)C)C(=O)N5CCC[C@H]5C(=O)N(C)CC(=O)N(C)[C@@H](C(C)C)C(=O)O[C@@H]4C)c3nc-2c(C(=O)N[C@@H]2C(=O)N[C@H](C(C)C)C(=O)N3CCC[C@H]3C(=O)N(C)CC(=O)N(C)[C@@H](C(C)C)C(=O)O[C@@H]2C)c(N)c1=O [DACTINOMYCIN] (I: T[dV]P[Sar][NMeV] / II: T[dV]P[Sar][NMeV]; ester I:1-I:C, II:1-II:C; linker I:N-II:N via Actinocin(1to9)) | 0.0032 | 0.0029 | 0.0004 |
| CC[C@H](C)[C@H]1C(=O)N2CCC[C@H]2C(=O)O[C@H](C(C)(C)C)C[C@@H](C)C/C=C(\C)C2=N[C@@H](/C=C(\C)C(=O)N[C@@H](Cc3ccc(OC)cc3)C(=O)N(C)[C@@H](C)C(=O)N1C)CS2 [E-DEHYDROAPRATOXIN A] | 0.16 | 0.041 | 0.121 |
| CC(=O)O[C@H]1C(=O)[C@@]2(C)[C@H]([C@H](OC(=O)c3ccccc3)[C@]3(O)C[C@H](OC(=O)[C@H](O)[C@@H](NC(=O)c4ccccc4)c4ccccc4)C(C)=C1C3(C)C)[C@]1(OC(C)=O)CO[C@@H]1C[C@@H]2O [PACLITAXEL] | 0.024 | 0.0019 | 0.0015 |

Source: ChEMBL document CHEMBL1157391, “Apratoxin E, a cytotoxic peptolide from a guamanian collection of the marine cyanobacterium Lyngbya bouillonii” (J Nat Prod, 2008)
